Measurements from ChEMBL document CHEMBL5108039, “Piperazine tethered bergenin heterocyclic hybrids: design, synthesis, anticancer activity, and molecular docking studies” (RSC Med Chem, 2022).
Active and inactive are the calls of the source. The rule behind the calls is not given here.

Assays:
[1] = system: CAL-27; experiment: Cytotoxicity against human CAL-27 cells assessed as cell growth inhibition; format: functional, cell-based
How it was run: (§1)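 Compounds were dissolved in sterile DMSO as 10 mg ml−1 stocks and tested for in vitro growth inhibition of human cancer cell lines. Doxorubicin was the standard drug and DMSO (0.01%) the vehicle control. IC50 values are reported as means.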

[2] = system: SCC-9; experiment: Cytotoxicity against human SCC-9 cells assessed as cell growth inhibition; format: functional, cell-based; how it was run: as §1
[3] = system: CAL-27; experiment: Cell cycle arrest in human CAL-27 cells assessed as accumulation at S phase at 32 uM incubated for 24 hrs by flow cytometry (reference value: 3.6 %); format: functional
[4] = system: SCC-9; experiment: Cell cycle arrest in human SCC-9 cells assessed as accumulation at G0/G1 phase at 16.2 uM incubated for 24 hrs by flow cytometry (reference value: 70.8 %); format: functional
[5] = system: SCC-9; experiment: Cell cycle arrest in human SCC-9 cells assessed as accumulation at G0/G1 phase at 32.4 uM incubated for 24 hrs by flow cytometry (reference value: 70.8 %); format: functional
[6] = system: SCC-9; experiment: Cell cycle arrest in human SCC-9 cells assessed as accumulation at S phase at 16.2 uM incubated for 24 hrs by flow cytometry (reference value: 14.4 %); format: functional
[7] = system: SCC-9; experiment: Cell cycle arrest in human SCC-9 cells assessed as accumulation at S phase at 32.4 uM incubated for 24 hrs by flow cytometry (reference value: 14.4 %); format: functional
[8] = system: SCC-9; experiment: Cell cycle arrest in human SCC-9 cells assessed as accumulation at G2/M phase at 32.4 uM incubated for 24 hrs by flow cytometry (reference value: 14.2 %); format: functional
[9] = system: CAL-27; experiment: Induction of apoptosis in human CAL-27 cells assessed as live cells at 16 uM incubated for 24 hrs by Annexin V-FITC/PI staining based flow cytometric analysis (reference value: 99.8 %); format: functional
How it was run: (§2)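 CAL27 cells were treated with vehicle, doxorubicin or test compounds at 10–63 μM, and apoptosis was assessed by annexin V–FITC/PI staining with flow cytometry. Cells were scored as live, early apoptotic, late apoptotic or necrotic. The vehicle was DMSO (0.01%).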

[10] = system: CAL-27; experiment: Induction of apoptosis in human CAL-27 cells assessed as necrotic cells at 16 uM incubated for 24 hrs by Annexin V-FITC/PI staining based flow cytometric analysis (reference value: 0.0 %); format: functional; how it was run: as §2
[11] = system: CAL-27; experiment: Induction of apoptosis in human CAL-27 cells assessed as late apoptotic cells at 32 uM incubated for 24 hrs by Annexin V-FITC/PI staining based flow cytometric analysis (reference value: 0.1 %); format: functional; how it was run: as §2
[12] = system: SCC-9; experiment: Induction of apoptosis in human SCC-9 cells assessed as early apoptotic cells at 16.2 uM incubated for 24 hrs by Annexin V-FITC/PI staining based flow cytometric analysis (reference value: 2.8 %); format: functional
[13] = system: SCC-9; experiment: Induction of apoptosis in human SCC-9 cells assessed as necrotic cells at 16.2 uM incubated for 24 hrs by Annexin V-FITC/PI staining based flow cytometric analysis (reference value: 0.1 %); format: functional
[14] = system: SCC-9; experiment: Induction of apoptosis in human SCC-9 cells assessed as live cells at 32.4 uM incubated for 24 hrs by Annexin V-FITC/PI staining based flow cytometric analysis (reference value: 95.7 %); format: functional
[15] = system: SCC-9; experiment: Induction of apoptosis in human SCC-9 cells assessed as necrotic cells at 32.4 uM incubated for 24 hrs by Annexin V-FITC/PI staining based flow cytometric analysis (reference value: 0.1 %); format: functional
[16] = system: CAL-27; experiment: Induction of apoptosis in human CAL-27 cells assessed as downregulation of Oct-4 gene expression at 16 uM by qRT-PCR analysis; format: functional, cell-based
How it was run: (§3)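 CAL27 cells were treated with test compounds at several concentrations. Relative expression of vimentin, E-cad, Nanog, Oct-4, Bax and BcL-2 was measured by qRT-PCR against vehicle-treated control cells.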

[17] = system: CAL-27; experiment: Induction of apoptosis in human CAL-27 cells assessed as downregulation of Oct-4 gene expression at 32 uM by qRT-PCR analysis; format: functional, cell-based; how it was run: as §3
[18] = system: CAL-27; experiment: Induction of apoptosis in human CAL-27 cells assessed as downregulation of Nanog gene expression at 16 uM by qRT-PCR analysis; format: functional, cell-based; how it was run: as §3
[19] = system: CAL-27; experiment: Induction of apoptosis in human CAL-27 cells assessed as downregulation of BcL-2 gene expression at 16 uM by qRT-PCR analysis; format: functional, cell-based; how it was run: as §3
[20] = system: CAL-27; experiment: Induction of apoptosis in human CAL-27 cells assessed as downregulation of BcL-2 gene expression at 32 uM by qRT-PCR analysis; format: functional, cell-based; how it was run: as §3
[21] = system: CAL-27; experiment: Induction of apoptosis in human CAL-27 cells assessed as upregulation of Bax gene expression at 16 uM by qRT-PCR analysis; format: functional, cell-based
How it was run: (§4)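 CAL27 cells were treated with test agents at different concentrations. Relative mRNA levels of vimentin, E-cad, Nanog, Oct-4, Bax and Bcl-2 were then quantified by qRT-PCR as apoptosis, EMT and stemness markers.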

[22] = system: CAL-27; experiment: Induction of apoptosis in human CAL-27 cells assessed as upregulation of Bax gene expression at 32 uM by qRT-PCR analysis; format: functional, cell-based; how it was run: as §4
[23] = system: SCC-9; experiment: Induction of apoptosis in human SCC-9 cells assessed as downregulation of vimentin gene expression at 32 uM by qRT-PCR analysis; format: functional, cell-based
[24] = system: SCC-9; experiment: Induction of apoptosis in human SCC-9 cells assessed as downregulation of Nanog gene expression at 16 uM by qRT-PCR analysis; format: functional, cell-based
[25] = system: SCC-9; experiment: Induction of apoptosis in human SCC-9 cells assessed as upregulation of E-cad gene expression at 16 uM by qRT-PCR analysis; format: functional, cell-based

**Q.** With COc1ccc(-c2csc(NC(=O)CN3CCN(Cc4c(O)c(OC)c(O)c5c4C(=O)OC4C5O[C@H](CO)[C@@H](O)[C@@H]4O)CC3)n2)cc1 (stereo not given in full) as the molecule, how does the IC50 [1] read?
**A.** Its IC50 is 16 µM.

**Q.** And the IC50 [2]?
**A.** Its IC50 is 32.4 µM.

**Q.** And the Activity [3]?
**A.** Its Activity is 3.1%.

**Q.** What about the Activity [4] of the same molecule?
**A.** The Activity was 71.4%.

**Q.** And the Activity [5]?
**A.** Its Activity is 77.6%.

**Q.** And the Activity [6]?
**A.** Its Activity is 16%.

**Q.** And the Activity [7]?
**A.** The Activity was 12.4%.

**Q.** And the Activity [8]?
**A.** Its Activity is 10.5%.

**Q.** And the Activity [9]?
**A.** The Activity was 94.5%.

**Q.** What about the Activity [10] of the same molecule?
**A.** The Activity was 0.9%.

**Q.** What about the Activity [11] of the same molecule?
**A.** Its Activity is 4.3%.

**Q.** What about the Activity [12] of the same molecule?
**A.** Its Activity is 6.2%.

**Q.** And the Activity [13]?
**A.** Its Activity is 9.2%.

**Q.** What about the Activity [14] of the same molecule?
**A.** Its Activity is 42.8%.

**Q.** And the Activity [15]?
**A.** The Activity was 33.8%.

**Q.** What about the Activity [16] of the same molecule?
**A.** The Activity was “Active”.

**Q.** And the Activity [17]?
**A.** The Activity was “Active”.

**Q.** And the Activity [18]?
**A.** The Activity was “Active”.

**Q.** And the Activity [19]?
**A.** Its Activity is “Active”.

**Q.** And the Activity [20]?
**A.** Its Activity is “Active”.

**Q.** What about the Activity [21] of the same molecule?
**A.** Its Activity is “Active”.

**Q.** And the Activity [22]?
**A.** Its Activity is “Active”.

**Q.** What about the Activity [23] of the same molecule?
**A.** Its Activity is “Active”.

**Q.** What about the Activity [24] of the same molecule?
**A.** Its Activity is “Active”.

**Q.** And the Activity [25]?
**A.** The Activity was “Active”.
